Experimental data pooled from the literature.
Each line is one published result; the experiments were not run side by side.
Effect on: metabolic stability
Species: human
Matrix: liver microsomes

`COc1ccc(Nc2ccnc3ccc(-c4ccc(S(=O)(=O)N5CCOCC5)cc4)cc23)cc1C` gave a microsomal CLint of 131 µL/min/mg.
`COc1cc2[nH]c(C)c(-c3ccc(CO)cc3)c(=O)c2cc1Cl` has a microsomal CLint of less than 7 µL/min/mg (1 µM).
`Cc1noc(C)c1Nc1ccnc2ccc(-c3ccc(S(=O)(=O)N4CCOCC4)cc3)cc12` gave a microsomal CLint of 78.2 µL/min/mg.
`Cc1cccc(CNc2nc(-c3ccccn3)nc3ccccc23)n1` has a microsomal CLint of 63 µL/min/mg.
`C=CCn1c(=O)c2cnc(Nc3ccc(N4CCN(C)CC4)cc3)nc2n1-c1cccc(C(C)(C)O)n1` gave a microsomal CLint of 17 µL/min/mg.
With `c1ccc(CN2CCN(c3nc(-c4ccccn4)nc4ccccc34)CC2)cc1` the microsomal CLint was 136 µL/min/mg.
`Clc1cccc(-c2c(-c3ccccn3)nc3n2CCC3)c1` gave a microsomal CLint of 140 µL/min/mg (3 µM; pH 7.4).
The microsomal CLint of `COc1cc2[nH]c(C)c(-c3ccc(OC(F)(F)F)cc3)c(=O)c2cc1Cl` is reported as less than 7 µL/min/mg (1 µM).
`N#CC1CCN(c2nc(-c3ccccn3)nc3ccccc23)C1` (stereo not shown) gave a microsomal CLint of 45 µL/min/mg.
The microsomal CLint of `COc1cc2[nH]c(C)c(-c3ccc(O)cc3)c(=O)c2cc1Cl` is reported as less than 7 µL/min/mg (1 µM).
With `C[C@H](C(=O)NC1Cc2ccccc2C1)c1ccc(F)cc1` the microsomal CLint was 120 µL/min/mg (1 µM; 1 h).
The microsomal CLint of `COc1cc2[nH]c(C)c(-c3ccc(N4CCN(C)CC4)nc3)c(=O)c2cc1Cl` is reported as 34 µL/min/mg (1 µM).
For `c1ccc(-c2nc(N3CCCC(c4ccccn4)C3)c3ccccc3n2)nc1` (stereo not shown), the microsomal CLint was 113 µL/min/mg.
For `Cc1cc(Nc2ccnc3ccc(-c4ccc(S(=O)(=O)N5CCOCC5)cc4)cc23)on1`, the microsomal CLint was 69.8 µL/min/mg.
For `CCOC(=O)c1c(-c2cccc(Br)c2)[nH]c2cc(OC)c(F)cc2c1=O`, the microsomal CLint was less than 4 µL/min/mg (19.8 µM; pH 7.4).
The microsomal CLint of `Cc1cc(Nc2ccc(S(F)(F)(F)(F)F)cc2)n2nc(C(F)(F)F)nc2n1` is reported as less than 6 µL/min/mg (1 µM; pH 7.4).
The microsomal CLint of `COc1cc2[nH]c(C)c(-c3ccc(OC(C)C)cc3)c(=O)c2cc1Cl` is reported as 8 µL/min/mg (1 µM).
With `COc1ccc2nc(-c3cc(N(C)C)ccn3)c(Nc3ccc(F)cc3)n2c1` the microsomal CLint was 120 µL/min/mg (3 µM; pH 7.4).
`Cc1cc(Nc2ccnc3ccc(-c4ccc(S(=O)(=O)N5CCOCC5)cc4)cc23)sn1` has a microsomal CLint of 115 µL/min/mg.
The microsomal CLint of `O=C(C1CCSCC1)N1CC(=O)N2CCc3ccccc3[C@@H]2C1` is reported as 28 µL/min/mg (0.1 µM; pH 7.4).
The microsomal CLint of `COc1cc2[nH]c(C)c(-c3cc4ccccc4o3)c(=O)c2cc1Cl` is reported as 29 µL/min/mg (1 µM).
The microsomal CLint of `Cc1cc(Nc2ccc(S(F)(F)(F)(F)F)cc2)n2nc(C(C)(F)F)nc2n1` is reported as less than 6 µL/min/mg (1 µM; pH 7.4).
With `COc1cc2[nH]c(C)c(-c3ccoc3)c(=O)c2cc1Cl` the microsomal CLint was 93 µL/min/mg (1 µM).
`CN(c1ccc(F)cc1)c1c(-c2ccc(F)cn2)nc2ccccn12` gave a microsomal CLint of 220 µL/min/mg (3 µM; pH 7.4).
For `Cc1cc(NC(=O)Nc2ccc3c(c2)OC(F)(F)O3)cc(C(F)(F)F)n1`, the microsomal CLint was less than 7 µL/min/mg.
With `COc1cc2[nH]c(C)c(-c3ccc(-c4ccccc4)cc3)c(=O)c2cc1Cl` the microsomal CLint was 14 µL/min/mg (1 µM).
The microsomal CLint of `Fc1ccc(Nc2c(-c3ncccc3F)nc3ccccn23)cc1` is reported as 86 µL/min/mg (3 µM; pH 7.4).
`CN(C)C(=N)N=C(N)N` gave a microsomal CLint of 1.5 µL/min/mg.
The microsomal CLint of `C[C@@H](C(=O)NC1Cc2ccccc2C1)c1ccccc1` is reported as 105 µL/min/mg (1 µM; 1 h).
`COc1cccc(-c2nc3ccccn3c2Nc2ccc(F)cc2)n1` has a microsomal CLint of 137 µL/min/mg (3 µM; pH 7.4).
The microsomal CLint of `CCC(F)(F)c1nc2nc(C)cc(Nc3ccc(S(F)(F)(F)(F)F)cc3)n2n1` is reported as less than 6 µL/min/mg (1 µM; pH 7.4).
For `FC(F)(F)c1ccccc1-c1nc(N2CCC(c3ccccn3)C2)c2ccccc2n1` (stereo not shown), the microsomal CLint was 199 µL/min/mg.
`CCOc1ccc2ccc(=O)oc2c1` gave a microsomal CLint of 146 µL/min/mg (1 µM; pH 7.4).
For `O=C(N[C@H](Cc1ccccc1)C(=O)Nc1ccccc1N1CCOCC1)c1cccs1`, the microsomal CLint was 1370 µL/min/mg (2 µM; 40 min; pH 7.4).
`Cc1cc(Nc2ccc(C(F)(F)F)cc2)c2ccccc2n1` gave a microsomal CLint of 4.8 µL/min/mg.
`O=c1[nH]c(=S)n(Cc2ccc(Cl)cc2CNCC(F)(F)F)c2cc[nH]c12` has a microsomal CLint of 8.2 µL/min/mg.
With `CCc1nnc(Nc2ccnc3ccc(-c4ccc(S(=O)(=O)N5CCOCC5)cc4)cc23)s1` the microsomal CLint was 59.3 µL/min/mg.
With `N#CC1CCN(c2nc(-c3ccccn3)nc3ccccc23)CC1` the microsomal CLint was 45 µL/min/mg.
The microsomal CLint of `O=S(=O)(c1ccc(-c2ccc3nccc(Nc4cnccn4)c3c2)cc1)N1CCOCC1` is reported as 115 µL/min/mg.
`c1ccc(-c2nc(N3CCOCC3)c3ccccc3n2)nc1` gave a microsomal CLint of 58 µL/min/mg.
The microsomal CLint of `CC(C)CCN(c1ccc(F)cc1)c1c(-c2ccccn2)nc2ccccn12` is reported as 110 µL/min/mg (3 µM; pH 7.4).
With `c1ccc(-c2nc(N3CCc4cccnc4C3)c3ccccc3n2)nc1` the microsomal CLint was 64 µL/min/mg.
For `COc1cc(OC)cc(-c2c(-c3ccccn3)nc3n2CCC3)c1`, the microsomal CLint was 53 µL/min/mg (3 µM; pH 7.4).
The microsomal CLint of `O=S(=O)(c1ccc(-c2ccc3nccc(Nc4ccc5[nH]nnc5c4)c3c2)cc1)N1CCOCC1` is reported as 52 µL/min/mg.
`Fc1ccc(Nc2c(-c3cccc(F)n3)nc3ccccn23)cc1` has a microsomal CLint of 130 µL/min/mg (3 µM; pH 7.4).
`Cc1cnnc(Nc2ccnc3ccc(-c4ccc(S(=O)(=O)N5CCOCC5)cc4)cc23)c1` gave a microsomal CLint of 126 µL/min/mg.
